Measured values reported in ChEMBL document CHEMBL3045523, “The limonoids and their antitobacco mosaic virus (TMV) activities from Munronia unifoliolata Oliv” (J Agric Food Chem, 2012).
≈ marks a conversion by molar mass, not a printed value.

Experiments:
Tobacco mosaic virus [1] = test: Inhibition of Tobacco mosaic virus (TMV) infection in Nicotiana glutinosa at 200 ug/ml after 3 to 4 days by half-leaf method; type: functional
Summary of the method: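 Curative half-leaf test on N. glutinosa. Leaves were mechanically inoculated with purified TMV U1 (30 μg/mL). After 2 h, compound (DMSO stock in water) was applied to the left half and DMSO to the right half. Lesions were counted after 3–4 days. Values are mean ± SD, n = 3.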

Tobacco mosaic virus [2] = test: Inhibition of Tobacco mosaic virus (TMV) infection in Nicotiana glutinosa assessed as infection inhibition rate at 30 ug/ml after 3 to 4 days by half-leaf method; type: functional
Summary of the method: (§1)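 Half-leaf protective assay on Nicotiana glutinosa local-lesion host at the 4–5 leaf stage. TMV U1, purified and diluted to 30 μg/mL in 0.01 M PBS, was mixed with compound solution (DMSO stock diluted in water) for 30 min. The mix was rubbed onto the left leaf half, with virus plus DMSO on the right half. Local lesions were counted 3–4 days later; three repetitions.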

Tobacco mosaic virus [3] = test: Inhibition of Tobacco mosaic virus (TMV) infection in Nicotiana tabacum cv. K326 at 30 ug/ml by DAS-ELISA method; type: functional
Summary of the method: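 Leaf-disk test in N. tabacum cv. K326. Leaves were inoculated with TMV (30 μg/mL), and 1 cm disks were cut after 72 h. Disks were floated on compound, DMSO (negative) or mock solutions at 28 °C for 48 h. Virus in disks was measured by DAS-ELISA at OD405 against a TMV standard curve (0.23–3.75 μg/mL). Inhibition = (1 − treated/negative-control TMV) × 100%.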

Tobacco mosaic virus [4] = test: Inhibition of Tobacco mosaic virus (TMV) infection in Nicotiana glutinosa assessed as infection inhibition rate at 20 ug/ml after 3 to 4 days by half-leaf method; type: functional; summary of the method: as §1
Tobacco mosaic virus [5] = test: Inhibition of Tobacco mosaic virus (TMV) infection in Nicotiana glutinosa assessed as infection inhibition rate at 15 ug/ml after 3 to 4 days by half-leaf method; type: functional; summary of the method: as §1
Tobacco mosaic virus [6] = test: Inhibition of Tobacco mosaic virus (TMV) infection in Nicotiana glutinosa assessed as infection inhibition rate at 10 ug/ml after 3 to 4 days by half-leaf method; type: functional; summary of the method: as §1
Tobacco mosaic virus [7] = test: Inhibition of Tobacco mosaic virus (TMV) infection in Nicotiana glutinosa assessed as infection inhibition rate at 5 ug/ml after 3 to 4 days by half-leaf method; type: functional; summary of the method: as §1
Tobacco mosaic virus [8] = test: Inhibition of Tobacco mosaic virus (TMV) infection in Nicotiana glutinosa after 3 to 4 days by half-leaf method; type: functional, organism-based; summary of the method: as §1
Tobacco mosaic virus [9] = test: Inhibition of Tobacco mosaic virus (TMV) infection in Nicotiana glutinosa assessed as infection inhibition rate at 25 ug/ml after 3 to 4 days by half-leaf method; type: functional; summary of the method: as §1

IC50 (Tobacco mosaic virus [8])	Compound	inhibition at 200 µg/mL (Tobacco mosaic virus [1])	inhibition at 30 µg/mL (Tobacco mosaic virus [2])	inhibition at 30 µg/mL (Tobacco mosaic virus [3])	inhibition at 20 µg/mL (Tobacco mosaic virus [4])	inhibition at 15 µg/mL (Tobacco mosaic virus [5])	inhibition at 10 µg/mL (Tobacco mosaic virus [6])	inhibition at 5 µg/mL (Tobacco mosaic virus [7])	inhibition at 25 µg/mL (Tobacco mosaic virus [9])
	CC(=O)O[C@H]1C[C@@H](OC(C)=O)[C@@]2(C)CO[C@H]3[C@@H](O)[C@@]4(C)C5=CC[C@@H](c6ccoc6)[C@]5(C)CC[C@@H]4[C@]1(C)[C@@H]32 [DIACETYLVILASININ]	17.2%	14.6%						
	C=C1[C@@H]([C@@]2(C)C=CC(=O)O[C@](C)(COC(C)=O)[C@@H]2CC(=O)OC)[C@@H](OC=O)[C@H](OC(=O)[C@H](O)[C@H](C)CC)[C@@]2(C)[C@@H](c3ccoc3)C[C@H]3O[C@]132 [MOMBASOL]	27.7%	25.9%	39.3%					
28.3 µg/mL (≈ 44 µM)	CCC(C)C(O)C(=O)O[C@H]1C[C@H]2[C@](C)(C3=CC[C@@H](c4ccoc4)[C@@]31C)[C@H](OC(C)=O)C[C@H]1C(C)(C)OC(=O)C[C@H](OC(C)=O)[C@@]12C (stereo partly specified) [MUNRONOID K]	55.6%	51.9%	67.2%	38.7%	28.6%	18.7%	6.5%	45.7%
34.6 µg/mL (≈ 60.6 µM)	CC(=O)O[C@H]1C[C@H]2[C@](C)(C3=CC[C@@H](c4ccoc4)[C@@]31C)[C@H](OC(C)=O)C[C@H]1C(C)(C)OC(=O)C[C@H](OC(C)=O)[C@@]12C [MUNRONOID L]	34.6%	47.7%	54.4%	35.8%	25.7%	15.3%	4.4%	43.9%
37 µg/mL (≈ 60.6 µM)	CC(=O)O[C@H]1C[C@H]2[C@](C)(C3=CC[C@@H](c4ccoc4)[C@@]31C)[C@H](OC(=O)C=C(C)C)C[C@H]1C(C)(C)OC(=O)C[C@H](OC(C)=O)[C@@]12C [MUNRONOID M]	29.3%	45.4%	45.7%	33.5%	22.6%	11.5%		42.9%
27.9 µg/mL (≈ 46.6 µM)	C/C=C(\C)C(=O)O[C@H]1C[C@@H](OC(C)=O)[C@@]2(C)CO[C@H]3[C@@H](O)[C@@]4(C)C5=C[C@@H](O)[C@@H](c6ccoc6)[C@]5(C)[C@@H](OC)C[C@@H]4[C@]1(C)[C@@H]32 [MUNRONOID N]	24.5%	52%	30.2%	37.9%	26.4%	16.5%	8.3%	44.6%
22.3 µg/mL (≈ 39.1 µM)	C=C1[C@@H]([C@@]2(C)C=CC(=O)OC(C)(C)[C@@H]2CC(=O)OC)[C@@H](OC(C)=O)[C@H](OC(C)=O)[C@@]2(C)[C@@H](c3ccoc3)C[C@H]3O[C@]132 [NYMANIA]	39.2%	58%	55.4%	40.2%	29.8%	19.6%	8.3%	49.8%

Compound	IC50 (Tobacco mosaic virus [8])	inhibition at 200 µg/mL (Tobacco mosaic virus [1])	inhibition at 30 µg/mL (Tobacco mosaic virus [2])	inhibition at 30 µg/mL (Tobacco mosaic virus [3])	inhibition at 20 µg/mL (Tobacco mosaic virus [4])	inhibition at 15 µg/mL (Tobacco mosaic virus [5])	inhibition at 10 µg/mL (Tobacco mosaic virus [6])	inhibition at 5 µg/mL (Tobacco mosaic virus [7])	inhibition at 25 µg/mL (Tobacco mosaic virus [9])
C=C1[C@@H]([C@@]2(C)C=CC(=O)OC(C)(C)[C@@H]2CC(=O)OC)[C@@H](OC(C)=O)[C@H](OC(C)=O)[C@@]2(C)[C@H](C3=CC(=O)OC3)C[C@H]3O[C@]132 [MUNRONOID O]	22.2 µg/mL (≈ 37.8 µM)	50.2%	64.2%	64.2%	42.8%	33.4%	24.6%	11.2%	51.4%
CNCC(=O)N[C@@H](CO)C(=O)N[C@H]1[C@H](O)[C@@H](O)[C@H](n2ccc(N)nc2=O)O[C@@H]1C(N)=O [NINGNANMYCIN]	52.1 µg/mL (≈ 117 µM)	42.1%	42.6%	56.5%	32.1%	30.3%	25%		38.3%
